Furin inhibitor: human furin inhibitors, primary screen, biochemical, fluorescence intensity; P09958; purified furin, fluorogenic substrate cleavage; inhibition, % at 20 µM or 30 µM; 220,000 tested, 0.061% active; in the data active = inhibition above about 25%
Target sequence (P09958 108-714 limits assumed): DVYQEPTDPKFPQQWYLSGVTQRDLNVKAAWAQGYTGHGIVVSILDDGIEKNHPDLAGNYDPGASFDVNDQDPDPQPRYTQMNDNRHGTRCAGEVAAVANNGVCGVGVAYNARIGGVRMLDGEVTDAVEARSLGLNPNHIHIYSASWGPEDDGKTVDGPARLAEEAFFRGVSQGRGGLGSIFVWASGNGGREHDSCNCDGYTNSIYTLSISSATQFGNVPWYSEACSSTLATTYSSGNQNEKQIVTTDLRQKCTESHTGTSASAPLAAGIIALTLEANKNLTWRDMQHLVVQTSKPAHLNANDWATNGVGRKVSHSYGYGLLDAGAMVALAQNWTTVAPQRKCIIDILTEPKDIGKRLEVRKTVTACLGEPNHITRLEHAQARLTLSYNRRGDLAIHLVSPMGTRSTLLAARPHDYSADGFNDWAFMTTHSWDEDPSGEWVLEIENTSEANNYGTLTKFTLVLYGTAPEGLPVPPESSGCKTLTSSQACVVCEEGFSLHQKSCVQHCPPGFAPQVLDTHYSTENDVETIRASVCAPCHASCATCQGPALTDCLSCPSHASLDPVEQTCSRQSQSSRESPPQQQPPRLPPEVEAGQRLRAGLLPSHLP
Ins promoter up: insulin promoter activators in MIN6 cells, imaging, high-content screening, mouse beta cells; 190,000 tested, 0.3% active; z-score at 5 µM; MIN6 insulin promoter-GFP reporter; active compounds read high;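 active = z-score above 3 at 5 µM with at least 500 cells counted in the well; inconclusive = wells under 500 cells, flagged as cytotoxic or low count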
Autophagy HCS: autophagy modulators in MEF cells, primary screen, imaging, high-content, MEF GFP-LC3; MEF GFP-LC3 puncta imaging; test concentration mostly 10 µM; calls only at 10 µM (by protocol); 190,000 tested, 0.98% active; AID 463193, 2010;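 active = percentage of spot-positive cells more than 3 SD above its plate mean, without a fluorescence outlier flag or 80% toxicity; inconclusive = no clear call, values can overlap the other calls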;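 note: spot-positive cell cutoff set from DMSO-treated cells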
INS promoter inh: inhibitors of insulin promoter-driven GFP, primary screen, imaging, TRM-6 cells, eGFP reporter, cell count; inhibition, % at 2 µM; reporter expression induced with tamoxifen; 130,000 tested, 0.9% active;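 active = inhibition above the mean plus 3 SD, with well images judged a real hit on visual review, cut at about 60% in these data, passing the limit was not always enough; inconclusive = inhibition over the cutoff but images rejected on review; inactive = inhibition not above the cutoff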
Dynein cargo inh: inhibitors of GR-EGFP nuclear translocation, primary screen, dynein cargo transport inhibitor project, imaging, high-content, 3617.4 mouse cells; 220,000 tested, 0.47% active; AID 1381, 2008; z-score, hits read low; test concentration mostly 20 µM; stimulated with dexamethasone, 1 µM; active compounds read low;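 active = plate z-score of nuclear minus cytoplasmic receptor signal below a set negative limit, without overly bright fluorescence or cell loss, cut at about -3.5 in these data, passing the limit was not always enough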;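 note: z-score of nuclear minus cytoplasmic ring GR-EGFP intensity difference per well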
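Schedule: 48 h induction, then 1 h compound, then 30 min agonist, 37 °C. Buffer or medium: tetracycline-free induction medium containing charcoal-stripped FBS. Reagent: 1.0 µM final dexamethasone stimulus. Evaluation: nuclear versus cytoplasmic GR-EGFP signal, averaged per well. Signal: high-content fluorescence imaging after fixation.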
HSV replic up: enhancers of HSV replication in host cells, fold increase, host cell viability; HSV replication augmentation in cells; maximum fold increase; 220,000 tested, 0.005% active; in the data active = maximum fold increase above about 1.5; inconclusive = no clear call, values can overlap the other calls; tested in PC3 cells
Starred values were filed as active, the others as inactive; i = inactive; ? = inconclusive; . = no result shown; + = active, no number. Shown are actives, neighbours in structure and some others; about 2% of the full set was active somewhere.

SMILES	Furin inhibitor	Ins promoter up	Autophagy HCS	INS promoter inh	Dynein cargo inh	HSV replic up
CC(=O)OC(C(=O)NCc1ccco1)c1ccncc1 (stereo not given)	-21	.	i	15	-0.14	i
CC1CC(CN)CC(CO)C1 (stereo not given)	-24	-0.13	i	.	-0.46	i
O=C(Cn1cc(C(F)(F)F)ccc1=O)Nc1cccc(S(=O)(=O)N2CCOCC2)c1	-20	0.51	i	.	-0.038	i
CN(C)n1cnc2ccsc2c1=O	-15	0.08	i	-43	-0.6	i
Brc1cc(Br)cc(CN2CCSCC2)c1	-24	0.47	.	.	0.64	i
CCn1c(=O)n(CC(=O)NCc2ccco2)c(=O)c2ccccc21	-31	0.15	i	27	-0.74	i
CCOC(=O)C(C(=O)OCC)c1cc(Br)c2noc3c2c1C(=O)c1ccccc1-3	-9	2.4	+	-35	9.3	.
COCCN(C(=S)Nc1ccccc1OC)C(C)c1cccs1 (stereo not given)	-17	0.28	i	-37	-0.31	i
CCOc1ccc(-n2cc(-c3ccccc3)c3c(N4CCOCC4)ncnc32)cc1	-12	-1.1	+	-20	-0.53	i
CC(C)(C)CC(=O)NCc1ccc(F)cc1	2	-0.26	i	73*	2.6	i
COc1ccc(C(C)=O)cc1CSc1nc2cc(Cl)ccc2o1	-15	-0.24	i	74*	-0.29	i
CCN1C(=O)C(O)(CC(=O)c2ccccn2)c2ccccc21 (stereo not given)	-12	.	i	75*	3.4	i
Cc1ccccc1OCc1nc2ccccc2c(=O)n1/N=C/c1cn[nH]c1-c1ccccc1	-21	-1.2	+	-64	0.28	i
C=CCSc1nc2ccccc2n1S(=O)(=O)c1ccc(C)cc1	-1	.	i	95*	4.6	i
Cn1c(C(=O)c2ccccc2[N+](=O)[O-])nc2ccccc21	-12	1.1	i	80*	3	i
N#Cc1cc2c(nc1SCC(=O)Nc1sc3c(c1C#N)CCC3)CCC2	-19	0.45	i	21	0.59	i
CCOC(=O)c1c(C(=O)OCC)c(C)n(CCc2ccc(OC)c(OC)c2)c1C	-14	-0.47	i	-6	0.025	i
Cc1nc2ccccc2c(=O)n1/N=C/c1cn[nH]c1-c1ccccc1	-15	-0.01	.	.	-0.13	i
CCCCN(C)C(=O)c1nc2ccccn2c1CN1CCSCC1	-21	-0.27	i	.	-0.71	i
O=C(N/N=C/C=C/c1ccccc1)NC1CCCCC1	-21	-0.61	+	.	0.37	i
C#CC[N+]1(CC#Cc2ccc(C)cc2)CCCCC1	-22	-0.36	i	4	-0.44	i
Cc1ccc(OCC(=O)N/N=C/c2cccn2C)cc1	1	.	i	71*	-0.31	i
CC(=O)N(C1=C(Cl)C(=O)c2ccccc2C1=O)C1CCCCC1	-10	0.28	.	.	-6*	?
Cc1ccc(Nc2ncnc(N)n2)cc1C	-21	-0.07	i	.	-0.36	i
COc1ccccc1CCN=C(N)NS(=O)(=O)c1ccc(C)cc1	-15	.	+	.	-0.23	i
SMILES	Furin inhibitor	Ins promoter up	Autophagy HCS	INS promoter inh	Dynein cargo inh	HSV replic up
O=S1(=O)Cc2cc3ccccc3cc2C1	-26	-0.25	i	.	-0.32	i
CN(C)C(=O)CN(c1ccc2c(c1)OCO2)S(C)(=O)=O	-7	3.6*	i	71*	-0.67	i
O=[N+]([O-])c1cc(Cl)cc2c1nc(NCCO)c1ccccc12	-13	-1	.	.	-0.0023	i
O=C(CN1C(=O)CSc2ccc(S(=O)(=O)N3CCOCC3)cc21)NCc1cccnc1	-23	0.36	i	-27	-0.051	i
CC1C/C(=C/c2ccccn2)C(=O)/C(=C/c2ccccn2)C1 (stereo not given)	-7	-2.6	i	?	-5.8*	i
N#C/C(=C\c1ccc(/C=C(/C#N)c2nn(CCO)c(N)c2C#N)cc1)c1nn(CCO)c(N)c1C#N	0	.	+	.	-0.28	i
O=C(NNc1nc2cc3c(cc2s1)OCCO3)c1ccccc1	-31	0.08	i	-5	0.089	i
Cc1cc(/C=N/n2c(COc3ccccc3)nc3ccccc3c2=O)c(O)c([N+](=O)[O-])c1	-22	.	i	.	0.28	i
CN(C)/C=C(/C(=O)c1ccccc1)n1cncn1	-21	.	i	28	-0.81	i
COc1ccc(-c2[nH]ncc2CNC(C)c2cn(C)nc2C)c(F)c1 (stereo not given)	-17	0.18	i	.	-0.21	i
CC(C)n1cc(/C=C2\NC(=O)N(c3cccc(Cl)c3)C2=O)c2ccccc21	-23	.	+	17	-0.64	i
CN(C(=O)CSc1nnc(-c2ccccc2)o1)c1c(N)n(Cc2ccccc2)c(=O)[nH]c1=O	-14	-0.33	i	.	0.29	i
Cc1cccc(C)c1NC(=O)COC(=O)c1cccnc1	-25	0.69	+	.	0.64	i
Cc1cc(N)n(-c2ccccc2)n1	-30	-0.52	i	-50	-1.2	.
COCCOC(=O)c1[nH]c2c(c1C)C(=O)CC(c1cccs1)C2 (stereo not given)	-15	0.49	+	-154	1.5	i
CSc1n[nH]c(NCc2ccc(Cl)cc2)n1	-14	.	i	34	-0.97	i
CC1CCN(C(=O)CN2C(=O)C(=O)c3ccccc32)CC1	-37	-0.63	+	.	0.75	i
CC1=C(C(=O)N2CCOCC2)C(c2ccc(OC(F)F)cc2)NC(=S)N1c1ccccc1 (stereo not given)	-17	-0.42	+	37	0.31	i
O=c1c(Cc2ccccc2)c(O)ccn1C1CCCCCCC1	-30	0.14	i	.	-0.72	i
O=[N+]([O-])c1ccc(Nc2c3ccccc3nc3ccccc23)cc1	-26	-0.84	+	40	0.78	i
CCn1ncc(/C=N/NC(=O)c2cc(Cl)ccc2OC)c1C	-2	0.2	i	14	0.15	i

Screening data from PubChem.
